From ChEMBL document CHEMBL1123129, “Hypolipidemic activity of indan-1,3-dione derivatives in rodents” (J Med Chem, 1985)

Tests used:
Mus musculus [1] = species: Mus musculus; assay: In Vitro evaluation for the CF1 liver enzyme activity on Hepatic lipoprotein lipase at concentration 200 uM; assay type: functional
In short: (§1)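 Mouse liver enzymes assayed in vitro on 10% homogenates of CF1 male mouse liver, with test drug added at 50–200 μM. Each enzyme follows a published procedure. Protein is measured by Lowry. Activity is given as % of untreated control (X ± SD, N = 6).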

Mus musculus [2] = assay: Compound was evaluated for the hypolipidemic activity in CF1 male mice at a dose of 60 mg/kg orally for Serum cholesterol at 16th day; assay type: functional; settings: route oral
In short: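 CF1 male mice received the agent orally in 1% CMC at 10–60 mg/kg per day. Tail-vein blood was taken on days 9 and 16. Serum cholesterol was measured by modified Liebermann–Burchard on duplicate 25-µL samples, and serum triglyceride on day 16 in duplicate 50-µL samples. Values are % of vehicle control, mean ± SD, N = 6; Student's t test.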

Rattus norvegicus [3] = assay: Compound was evaluated for the hypolipidemic activity at 20 mg/kg per day orally for 14 days on triglycerides content in rat VLDL; assay type: functional; settings: route oral
In short: (§2)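 Male Sprague–Dawley rats (~300 g) were dosed orally each day. Blood was drawn from the abdominal vein. Lipoprotein fractions (chylomicron, VLDL, LDL, HDL) were separated by the Hatch–Lees and Havel methods. Each fraction was assayed for cholesterol, triglyceride (enzymatic kit), neutral lipids, phospholipids and Lowry protein. Values are % of 1% CMC vehicle control, N = 6.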

Rattus norvegicus [4] = assay: Compound was evaluated for the hypolipidemic activity at 20 mg/kg per day orally for 14 days on cholesterol content in rat VLDL; assay type: functional; settings: route oral; in short: as §2
[5] = target: Cholesterol 7-alpha-hydroxylase (Cytochrome P450 7A1) (Mus musculus, UniProt Q64505); assay: In vitro percent Cholesterol 7-alpha-hydroxylase activity in mouse CF1 liver microsomes at 200 uM; parameters: species or system Microsome; settings: read-out: Control; in short: as §1
Chain of Cholesterol 7-alpha-hydroxylase (Cytochrome P450 7A1) (Q64505 whole entry): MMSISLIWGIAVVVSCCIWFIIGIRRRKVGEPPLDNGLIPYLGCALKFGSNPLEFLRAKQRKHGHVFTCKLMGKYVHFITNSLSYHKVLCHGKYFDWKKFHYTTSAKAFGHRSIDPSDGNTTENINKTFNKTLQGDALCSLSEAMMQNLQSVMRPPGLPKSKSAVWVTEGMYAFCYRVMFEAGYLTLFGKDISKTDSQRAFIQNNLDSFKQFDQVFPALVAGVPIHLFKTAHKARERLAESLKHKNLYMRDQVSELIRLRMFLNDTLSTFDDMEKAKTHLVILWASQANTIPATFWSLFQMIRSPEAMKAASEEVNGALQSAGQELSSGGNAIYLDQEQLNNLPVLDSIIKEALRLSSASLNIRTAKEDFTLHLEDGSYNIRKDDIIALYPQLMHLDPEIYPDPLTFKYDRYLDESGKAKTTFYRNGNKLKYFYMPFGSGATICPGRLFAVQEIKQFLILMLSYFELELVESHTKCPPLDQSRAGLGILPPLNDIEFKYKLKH

Rattus norvegicus [6] = assay: Compound was evaluated for the hypolipidemic activity at 20 mg/kg per day orally for 14 days on protein content in rat HDL; assay type: functional; settings: route oral; in short: as §2
[7] = target: T1, ATP-citrate synthase (Mus musculus) (UniProt Q91V92); assay: In Vitro evaluation for the CF1 liver enzyme activity on ATP-Citrate Lyase exchange at concentration 50 uM
T1 sequence (whole entry): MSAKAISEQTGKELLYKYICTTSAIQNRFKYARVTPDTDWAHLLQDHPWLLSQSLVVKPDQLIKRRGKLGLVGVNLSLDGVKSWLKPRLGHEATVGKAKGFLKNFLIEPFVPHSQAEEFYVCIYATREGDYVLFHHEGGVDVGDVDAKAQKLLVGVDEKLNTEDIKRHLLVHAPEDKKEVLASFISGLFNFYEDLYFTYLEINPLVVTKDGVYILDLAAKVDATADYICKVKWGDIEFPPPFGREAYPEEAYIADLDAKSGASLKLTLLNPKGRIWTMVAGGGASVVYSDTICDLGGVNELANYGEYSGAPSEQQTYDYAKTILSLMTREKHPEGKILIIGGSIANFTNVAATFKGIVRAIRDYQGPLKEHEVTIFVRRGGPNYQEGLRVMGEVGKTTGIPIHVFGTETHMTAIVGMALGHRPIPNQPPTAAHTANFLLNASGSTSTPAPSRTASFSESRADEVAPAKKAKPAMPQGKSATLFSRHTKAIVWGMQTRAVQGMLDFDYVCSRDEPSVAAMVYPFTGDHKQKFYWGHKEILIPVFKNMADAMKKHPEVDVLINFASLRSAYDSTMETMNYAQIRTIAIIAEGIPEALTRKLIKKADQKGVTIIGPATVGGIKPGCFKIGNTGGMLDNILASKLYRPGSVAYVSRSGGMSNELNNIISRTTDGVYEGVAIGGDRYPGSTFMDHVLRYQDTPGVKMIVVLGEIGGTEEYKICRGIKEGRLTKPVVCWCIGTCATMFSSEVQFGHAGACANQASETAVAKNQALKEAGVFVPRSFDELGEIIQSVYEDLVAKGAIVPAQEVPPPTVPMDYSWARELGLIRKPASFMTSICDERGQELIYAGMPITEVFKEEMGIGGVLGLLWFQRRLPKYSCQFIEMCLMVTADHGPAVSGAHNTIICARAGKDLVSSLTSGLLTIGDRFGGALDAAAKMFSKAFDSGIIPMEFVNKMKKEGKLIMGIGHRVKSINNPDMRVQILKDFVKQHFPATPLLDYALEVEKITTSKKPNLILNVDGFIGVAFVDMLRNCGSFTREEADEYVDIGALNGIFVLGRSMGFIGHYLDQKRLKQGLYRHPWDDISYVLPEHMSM
In short: (§3)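 Liver was taken from CF1 male mice and made into 10% homogenates, which were incubated with test compound at 50, 100 or 200 µM. Each enzyme was assayed by its literature method, and protein was measured by Lowry. N = 6. Activity is expressed as % of untreated control ± SD.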

Rattus norvegicus [8] = assay: Compound was evaluated for the hypolipidemic activity at 20 mg/kg per day orally for 14 days on triglycerides content in rat liver; assay type: functional; settings: route oral
In short: (§4)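 Male Sprague–Dawley rats were dosed orally for 14 days. Liver, small intestine and a 24-h fecal collection were lipid-extracted. Extracts were assayed for cholesterol (modified Liebermann–Burchard), triglyceride (enzymatic kit), neutral lipids, phospholipids and protein. Values are % of 1% CMC vehicle control, mean ± SD, N = 6.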

[9] = target: T2, Sterol O-acyltransferase 1 (Mus musculus) (UniProt Q61263); assay: In Vitro evaluation for the CF1 liver enzyme activity on Acyl cholesterol acyltransferase at concentration 100 uM; assay type: functional, tissue-based; in short: as §3
T2 sequence (whole entry): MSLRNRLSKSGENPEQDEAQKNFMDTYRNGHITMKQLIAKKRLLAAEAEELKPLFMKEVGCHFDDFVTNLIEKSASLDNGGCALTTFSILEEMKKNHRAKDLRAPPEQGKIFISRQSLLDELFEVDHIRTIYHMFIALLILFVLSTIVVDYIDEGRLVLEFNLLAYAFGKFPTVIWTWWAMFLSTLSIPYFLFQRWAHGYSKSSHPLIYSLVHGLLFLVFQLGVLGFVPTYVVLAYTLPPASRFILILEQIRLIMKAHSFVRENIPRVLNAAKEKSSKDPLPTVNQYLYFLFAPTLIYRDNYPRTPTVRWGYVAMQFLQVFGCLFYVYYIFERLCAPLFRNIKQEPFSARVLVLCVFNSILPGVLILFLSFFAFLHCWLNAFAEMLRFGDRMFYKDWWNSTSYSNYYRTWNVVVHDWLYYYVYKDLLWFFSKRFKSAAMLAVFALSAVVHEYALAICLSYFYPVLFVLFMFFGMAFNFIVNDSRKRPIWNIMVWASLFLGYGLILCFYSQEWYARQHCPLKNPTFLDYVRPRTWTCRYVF

Rattus norvegicus [10] = assay: Compound was evaluated for the hypolipidemic activity at 20 mg/kg per day orally for 14 days on phospholipids content in rat small intestine.; assay type: functional; settings: route oral; in short: as §4

activity at 200 µM [5]: 113%
Control [7]: 72%
Control [9]: 63%
SMILES: COc1ccc(C2C(=O)c3ccccc3C2=O)cc1 [ANISINDIONE]
Control (Mus musculus [1]): 93%
Control (Mus musculus [2]): 62%
Control (Rattus norvegicus [3]): 72%
Control (Rattus norvegicus [4]): 88%
Control (Rattus norvegicus [6]): 107%
Control (Rattus norvegicus [8]): 37%
Control (Rattus norvegicus [10]): 136%
